Read-outs that look alike come from different tables or passages of the source.

The conditions of data set [1]: single-agent docetaxel, second line NSCLC; cited from earlier work.
Data set [2] in a line: Docetaxel pharmacokinetics in plasma, day 1 of cycle 1. It is filed as in vivo. Particulars: human, intravenous. The procedure, abridged:
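Patients with advanced NSCLC got a 60-min i.v. docetaxel infusion on day 1, alongside oral everolimus (5 or 7.5 mg daily) and dexamethasone premedication (8 mg twice daily for 3 days, starting the day before). Peripheral venous blood was drawn into sodium heparin on cycle 1 day 1, centrifuged (4 °C, 3000 × g, 10 min), and plasma stored at −80 °C. Validated LC-MS/MS quantitation was used, with noncompartmental t1/2.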

A short description of data set [3]: Everolimus pharmacokinetics in blood, cycle 1. It is filed as in vivo, human. As to conditions: for AUC(0-t) / Cmax: human, whole blood, oral. The method, boiled down: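 NSCLC patients; oral mTOR inhibitor daily on days 1–19 of 3-week cycles, with a 60-min i.v. co-drug infusion on day 1 and dexamethasone premedication. Cycle 1, days 1, 8 and 15: 2 mL venous blood into K-EDTA at 30 min pre-dose and 1, 2, 5, 8 and 24 h post-dose, frozen at −20 °C within 60 min.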

For data set [4] the following is noted: single agent; cited from earlier work.
Data set [5] deals with recurrent or refractory NSCLC. As to conditions: everolimus monotherapy; cited from earlier work.

Take `CC(=O)O[C@@]12CO[C@@H]1C[C@H](O)[C@@]1(C)C(=O)[C@H](O)C3=C(C)[C@@H](OC(=O)[C@H](O)[C@@H](NC(=O)OC(C)(C)C)c4ccccc4)C[C@@](O)([C@@H](OC(=O)c4ccccc4)[C@H]21)C3(C)C` [Docetaxel, docetaxel]: the “recommended phase II dose (RP2D)” value (docetaxel day 1 every 3 weeks, in combination with everolimus) stood at 60 mg/m^2. The “incidence of fever with neutropenia” value in data set [1] is reported as 2–12%. Further, the half-life in data set [2] was 9.4 ± 3.4 h; in data set [2] (60 mg/m2), 16.8 h; in data set [2] (75 mg/m2) it was 8.74 h. Further, the area under the curve AUC(0-inf) stood at 2.08 µM·h in data set [2] (60 mg/m2, AUC0-∞, Day 1, everolimus 5 mg/day, docetaxel 60 mg/m^2, n=1); 6.95 µM·h in data set [2] (75 mg/m2, AUC0-∞, Day 1, everolimus 5 mg/day, docetaxel 75 mg/m^2, n=3, mean (SD)); 7.3 µM·h in data set [2] (75 mg/m2, AUC0-∞, Day 1, everolimus 7.5 mg/day, docetaxel 75 mg/m^2, n=1). The maximum concentration (Cmax) in data set [2] (60 mg/m2, Cmax, Day 1, everolimus 5 mg/day, docetaxel 60 mg/m^2, n=1) is 1010 nM; in data set [2] (75 mg/m2, Cmax, Day 1, everolimus 5 mg/day, docetaxel 75 mg/m^2, n=3, mean (SD)), 1610 nM.
Regarding `CO[C@H]1C[C@@H]2CC[C@@H](C)[C@@](O)(O2)C(=O)C(=O)N2CCCC[C@H]2C(=O)O[C@H]([C@H](C)C[C@@H]2CC[C@@H](OCCO)[C@H](OC)C2)CC(=O)[C@H](C)/C=C(\C)[C@@H](O)[C@@H](OC)C(=O)[C@H](C)C[C@H](C)/C=C/C=C/C=C/1C` [Everolimus, everolimus], the “Everolimus exposure (mean AUC and Cmax) versus dose” value in data set [3] (5 and 7.5 mg/day) was “increased proportionally with dose”. Further, the AUC(0-t) in data set [3] (60 mg/m2, AUC0-24, Day 1, everolimus 5 mg/day, docetaxel 60 mg/m^2, n=3, mean (SD)) is 244 ng·h/mL; in data set [3] (60 mg/m2, AUC0-24, Day 8, everolimus 5 mg/day, docetaxel 60 mg/m^2, n=3, mean (SD)), 329 ng·h/mL; in data set [3] (60 mg/m2, AUC0-24, Day 15, everolimus 5 mg/day, docetaxel 60 mg/m^2, n=3, mean (SD)) it was 350 ng·h/mL; in data set [3] (75 mg/m2, AUC0-24, Day 1, everolimus 5 mg/day, docetaxel 75 mg/m^2, n=10, mean (SD)), 330 ng·h/mL; in data set [3] (75 mg/m2, AUC0-24, Day 1, everolimus 7.5 mg/day, docetaxel 75 mg/m^2, n=4, mean (SD)), 379 ng·h/mL; in data set [3] (75 mg/m2, AUC0-24, Day 8, everolimus 5 mg/day, docetaxel 75 mg/m^2, n=6, mean (SD)), 336 ng·h/mL. Besides, the AUC(0-t) in data set [3] (75 mg/m2, AUC0-24, Day 15, everolimus 5 mg/day, docetaxel 75 mg/m^2, n=6, mean (SD)) came to 369 ng·h/mL; in data set [3] (75 mg/m2, AUC0-24, Day 15, everolimus 7.5 mg/day, docetaxel 75 mg/m^2, n=1) it was 772 ng·h/mL. Moreover, the highest concentration (Cmax) in data set [3] (60 mg/m2, Cmax, Day 1, everolimus 5 mg/day, docetaxel 60 mg/m^2, n=3, mean (SD)) was found to be 37.7 ng/mL; in data set [3] (60 mg/m2, Cmax, Day 15, everolimus 5 mg/day, docetaxel 60 mg/m^2, n=3, mean (SD)), 51 ng/mL; in data set [3] (75 mg/m2, Cmax, Day 1, everolimus 5 mg/day, docetaxel 75 mg/m^2, n=10, mean (SD)), 22.4 ng/mL; in data set [3] (75 mg/m2, Cmax, Day 8, everolimus 5 mg/day, docetaxel 75 mg/m^2, n=6, mean (SD)), 35.8 ng/mL; in data set [3] (75 mg/m2, Cmax, Day 15, everolimus 5 mg/day, docetaxel 75 mg/m^2, n=6, mean (SD)) it was 37.8 ng/mL; in data set [3] (75 mg/m2, Cmax, Day 15, everolimus 7.5 mg/day, docetaxel 75 mg/m^2, n=1), 102 ng/mL. Further, the “inter-patient variability in AUC” value in data set [4] was 33%. Besides, the “recommended phase II dose (RP2D)” value (everolimus days 1-19 every 3 weeks, in combination with docetaxel) stood at 5 mg PO daily. Also, the response rate in data set [5] is 5%.

Usually half-life stands for how long it takes for the measured level to halve. The term AUC(0-inf) denotes total exposure, with the tail of the curve extrapolated. A word on the Cmax: it is the highest concentration seen after dosing. A word on the AUC(0-t): it is the area under the concentration-time curve up to a stated or last time point. Low readings indicate less exposure, high ones more exposure.

The record behind these values is PMC2940062 (Cancer, 2010).
